For experiment [1], the target named is T1, Protein farnesyltransferase (Rattus norvegicus, UniProt Q02293+Q04631). Kind of experiment: Inhibition of rat brain farnesyltransferase in 30 mM potassium phosphate buffer. The procedure, abridged:
(§1)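 40-fold purified rat brain FTase at pH 7.4 with 1.2 mM MgCl2, leupeptin, pepstatin and PMSF. Substrates: [1-3H]farnesyl pyrophosphate (0.12 μM final) and biotinyl-aminoheptanoyl-TKCVIM peptide (0.1 μM final). Compounds were serially diluted from DMSO and incubated 30 min at 37 °C. Stopped with streptavidin beads in acidic Mg acetate/BSA and scintillation counted.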

Experiment [2] addresses T1, Protein farnesyltransferase. Description: Inhibition of rat brain farnesyltransferase in 5 mM potassium phosphate and 50 mM HEPES buffer. The method in brief: as §1
Experiment [3] has the same target. Kind of experiment: Inhibition of rat brain farnesyltransferase in 50 mM HEPES buffer. The procedure, abridged: as §1
Experiment [4] has as its target Protein farnesyltransferase (Homo sapiens, UniProt P49354+P49356). Kind of experiment: Inhibition of human farnesyltransferase. The class given is protein-complex assay.
Experiment [5] concerns the target T1, Protein farnesyltransferase. Kind of experiment: Inhibitory concentration against rat brain farnesyltransferase. The procedure, abridged:
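Rat brain FTase (40-fold purified), pH 7.4, in 30 mM potassium phosphate, 5 mM phosphate plus 50 mM Hepes, or 50 mM Hepes. Buffer also held 7 mM DTT, 1.2 mM MgCl2 and protease inhibitors. Final substrates were 0.12 μM [1-3H]FPP and 0.1 μM biotinyl-aminoheptanoyl-TKCVIM, with inhibitor varied from DMSO stock. Reaction ran 30 min at 37 °C, was stopped with streptavidin beads, and was counted by scintillation proximity. Generally n = 2.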

Experiment [6] addresses geranylgeranyltransferase type-I (Rattus norvegicus, UniProt P53610+Q04631). Description: Inhibition of rat brain Geranylgeranyl transferase type I. The note with it: in the assay text read “rat” for “rat brain”. The method in brief:
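Rat GGTase-I expressed in Sf9 cells, assayed like the FTase test. Substrates were geranylgeranyl pyrophosphate and biotinyl-aminoheptanoyl-Thr-Lys-Cys-Val-Ile-Leu, with inhibitor varied from DMSO stock. Incubation at 37 °C. Streptavidin bead capture with radioactivity count as the read-out.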

Usually IC50 stands for the midpoint of a concentration-inhibition curve.

With `C[C@H](NC(=O)[C@@H](Cc1c[nH]c2ccccc12)NC(=O)[C@@H](COCc1ccccc1)NC(=O)[C@@H](Cc1ccc(OP(=O)(O)O)cc1)NC(=O)[C@@H](Cc1c[nH]cn1)NC(=O)OCc1ccccc1)C(N)=O`, the IC50 is 13 nM in experiment [1], 9 nM in experiment [2] and 6 nM in experiment [3].

On to `C[C@@H](NC(=O)[C@H](Cc1c[nH]c2ccccc12)NC(=O)[C@H](COCc1ccccc1)NC(=O)[C@H](Cc1ccc(OCc2ccccc2)cc1)NC(=O)[C@H](Cc1c[nH]cn1)NC(=O)OCc1ccccc1)C(N)=O` (single isomer, unassigned), for which the half-maximal inhibitory concentration (IC50) turned out to be 10 nM in experiment [4]; 20 nM in experiment [5]; 20 nM in experiment [1]; 76 nM in experiment [2]; 1250 nM in experiment [6]; 1600 nM in experiment [3].

With `C[C@H](NC(=O)[C@@H](Cc1c[nH]c2ccccc12)NC(=O)[C@@H](COCc1ccccc1)NC(=O)C(Cc1ccc(CP(=O)(O)O)cc1)NC(=O)[C@@H](Cc1cnc[nH]1)NC(=O)OCc1ccccc1)C(N)=O` (some centres not stated), the half-inhibitory concentration (IC50) came to 200 nM in experiment [1], 280 nM in experiment [2] and 190 nM in experiment [3].

Take `C[C@H](NC(=O)[C@@H](Cc1c[nH]c2ccccc12)NC(=O)[C@@H](COP(=O)(O)O)NC(=O)[C@@H](Cc1ccc(OCc2ccccc2)cc1)NC(=O)[C@@H](Cc1cnc[nH]1)NC(=O)OCc1ccccc1)C(N)=O`: the IC50 worked out at 240 nM in experiment [1], 360 nM in experiment [2] and 660 nM in experiment [3].

Regarding `CCOP(=O)(Cc1ccc(CC(NC(=O)[C@@H](Cc2cnc[nH]2)NC(=O)OCc2ccccc2)C(=O)N[C@H](COCc2ccccc2)C(=O)N[C@H](Cc2c[nH]c3ccccc23)C(=O)N[C@@H](C)C(N)=O)cc1)OCC` (some centres not stated), the IC50 in experiment [1] amounted to 25 nM; in experiment [2] it was 49 nM; in experiment [3] it was 75 nM.

As to `C[C@@H](NC(=O)[C@H](Cc1c[nH]c2ccccc12)NC(=O)[C@H](COCc1ccccc1)NC(=O)[C@H](Cc1ccc(O)cc1)NC(=O)[C@H](Cc1c[nH]cn1)NC(=O)OCc1ccccc1)C(N)=O` (single isomer, unassigned), the IC50 in experiment [5] amounted to 35 nM; in experiment [1], 35 nM; in experiment [2] it was 102 nM; in experiment [3], 510 nM.

These data come from ChEMBL document CHEMBL1130162, “Structure-activity relationships of cysteine-lacking pentapeptide derivatives that inhibit ras farnesyltransferase” (J Med Chem, 1997).
